Experimental data of several laboratories.
Each line is one published result; the experiments were not run side by side.
Target: Tyrosine-protein kinase Blk (BLK, Homo sapiens, UniProt P51451)

Structure (SMILES) | observed | mode | method | concentration | quantity | result
Cc1cnc(NC2CCOCC2)nc1-n1cnc(C(=O)NC(CN)c2cc(F)cc(Cl)c2)c1 (stereo not drawn) | enzyme activity | inhibitor | radiometric | 1 µM | remaining activity | 112%
CC(C)(O)[C@H]1CC[C@H](Nc2ccc3ncc(-c4cccc(C(F)(F)F)c4)n3n2)CC1 | enzyme activity | inhibitor |  | 1 µM | remaining activity | 37.5%
Nc1nc(Nc2ccc(S(N)(=O)=O)cc2)nn1C(=O)c1c(F)cccc1F | cell-free assay |  |  | 0.5 µM | remaining signal | 90.1%
O=C(Nc1cnn(-c2csc(C(=O)NC3COC3)c2)c1)Nc1c(F)cccc1Cl | enzyme activity | inhibitor |  | 5 µM | remaining activity | 96.1%
CC/C(=N\NC(=O)NCc1cccc(O)c1)c1ccc(O)c(C)c1O | enzyme activity | inhibitor |  | 0.1 µM | inhibition | 6%
CC(C)(C)c1nc(-c2cccc(NS(=O)(=O)c3c(F)cccc3F)c2F)c(-c2ccnc(N)n2)s1 | enzyme activity | inhibitor | radiometric | 1 µM | remaining activity | 29%
COc1cc2ncnc(Nc3ccc(Oc4ccccc4)cc3C)c2cc1OC | enzyme activity | inhibitor |  | 1 µM | inhibition | 85%
CN(C(=O)c1ccccc1)c1cc(N(C)c2ccc3c(c2)CCc2ccc(C(=O)NCCN4CCOCC4)cc2C3=O)ccc1F | cell-free assay |  | competition with immobilised ligand | 1 µM | remaining binding | 100%
O=C1NC(=O)c2cc(Nc3ccc(F)cc3)c(Nc3ccc(F)cc3)cc21 | cell-free assay |  |  | 0.5 µM | remaining signal | 94.3%
Nc1ncnc2occ(-c3ccc(NC(=O)Nc4cc(C(F)(F)F)ccc4F)cc3)c12 | cell-free assay |  |  | 20 µM | remaining signal | 0.45%
CCC(=O)N[C@@H]1CC[C@H](C(=O)N(C)c2ccc(-c3nc4ccccc4o3)cc2)C1 | cell-free assay |  | competition with immobilised ligand | 1 µM | remaining binding | 100%
Cc1ccc(C(=O)Nc2ccc(CN3CCN(C)CC3)c(C(F)(F)F)c2)cc1C#Cc1cnc2cccnn12 | enzyme activity |  |  | 23.5 nM | remaining activity | 1.2%
O=C(Nc1cccnn1)N1CC(C/C=C/c2cncc(Oc3ccc(C(F)(F)F)cn3)n2)C1 | cell-free assay |  | competition with immobilised ligand | 1 µM | remaining binding | 65%
C=CC(=O)Nc1cc(Nc2nccc(Nc3cc(Cl)c(F)cc3C(C)(C)O)n2)c(OC)cc1N1CC[C@@H](N(C)C)C1 | enzyme activity | inhibitor |  | 1 µM | inhibition | 90%
CC(C)CC(=O)N1CCc2nc(-c3ccc(Br)cc3)nc(N(C)Cc3ccccc3)c2C1 | cell-free assay |  | competition with immobilised ligand | 0.1 µM | remaining binding | 84%
Cc1ccc(C(=O)NCc2ccsc2)cc1C#Cc1cn(C(C)C)c2ncnc(N)c12 | enzyme activity | inhibitor |  | 1 µM | activity vs control | 4%
N#Cc1ccc(Nc2ccc3[nH]c(=O)[nH]c3c2)c(Cl)c1 | cell-free assay |  | competition with immobilised ligand | 1 µM | remaining binding | 97%
O=c1cc(-c2cccc3c2Sc2ccccc2S3)oc(N2CCOCC2)c1 | enzyme activity | inhibitor |  | 0.5 µM | remaining activity | 96.2%
